Measurements from ChEMBL document CHEMBL1150371, “Design and synthesis of benzenesulfonanilides active against methicillin-resistant Staphylococcus aureus and vancomycin-resistant Enterococcus” (Bioorg Med Chem, 2008).
Converted amounts (≈) assume the structure as drawn. The source made the active and inactive calls. No cut-off for these calls is given here.

Tests used:
Assay type in all cases: functional
[1] = test system: Staphylococcus aureus; assay: Antimicrobial activity against methicillin-resistant Staphylococcus aureus OM584 by microdilution method
Method in brief: (§1)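 Broth microdilution MIC per Japan Society of Chemotherapy standard method. Cultures grown in sensitivity test broth at 37 °C to OD620 0.1, inoculum ≈10^5 CFU/mL. Twofold dilutions from DMSO stock, 500 to 0.2 µg/mL; 20 h, 37 °C, humid. MIC = lowest concentration clearly inhibiting growth by visual inspection; vancomycin standard; media, DMSO and water controls; at least duplicate.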

[2] = test system: Enterococcus faecium; assay: Antimicrobial activity against vancomycin-resistant Enterococcus faecium FN-1 by microdilution susceptibility test; method in brief: as §1
[3] = test system: Staphylococcus aureus; assay: Antimicrobial activity against methicillin-resistant Staphylococcus aureus at […] by disk diffusion method
Method in brief: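 Overnight nutrient-broth culture (35 °C, 12–18 h) of MRSA OM584 spread on Mueller-Hinton agar; 8-mm paper discs given 10 µL of 20 mM compound in DMSO; plates incubated at 37 °C about 20 h; inhibition zones measured and scored: −, ± (0–1 mm), +1 (1–15 mm), +2 (15–20 mm), +3 (>20 mm).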

Row | Structure (SMILES) | MIC [1] [µg/mL] | MIC [2] [µg/mL] | Activity [3] | inhibition zone (IZ) [3] [mm]
1 | O=S(=O)(Nc1c(F)cccc1F)c1cc(C(F)(F)F)cc(C(F)(F)F)c1 | > 250 | > 250 | – | –
2 | O=S(=O)(Nc1ccc(Cl)cc1)c1cc(Cl)cc(Cl)c1 | > 250 | 125 (≈ 371 µM) | – | –
3 | COc1ccc(NS(=O)(=O)c2ccc(N)cc2)cc1 | – | – | inactive | –
4 | Cc1ccc(S(=O)(=O)Nc2cc(Cl)cc(Cl)c2)cc1 | 125 (≈ 395 µM) | 62.5 (≈ 198 µM) | – | –
5 | Cc1ccc(NS(=O)(=O)c2cc(C(F)(F)F)cc(C(F)(F)F)c2)cc1 | > 250 | > 250 | – | –
6 | CN[C@H](CC(C)C)C(=O)N[C@H]1C(=O)N[C@@H](CC(N)=O)C(=O)N[C@H]2C(=O)N[C@H]3C(=O)N[C@H](C(=O)N[C@H](C(=O)O)c4cc(O)cc(O)c4-c4cc3ccc4O)[C@H](O)c3ccc(c(Cl)c3)Oc3cc2cc(c3O[C@@H]2O[C@H](CO)[C@@H](O)[C@H](O)[C@H]2O[C@H]2C[C@](C)(N)[C@H](O)[C@H](C)O2)Oc2ccc(cc2Cl)[C@H]1O [VANCOMYCIN] | – | 125 (≈ 86.3 µM) | – | –
7 | COc1ccc(S(=O)(=O)Nc2cc(C(F)(F)F)cc(C(F)(F)F)c2)cc1 | 62.5 (≈ 157 µM) | 62.5 (≈ 157 µM) | – | 1
8 | O=[N+]([O-])c1ccc(S(=O)(=O)Nc2cc(Cl)cc(Cl)c2)cc1 | > 250 | 62.5 (≈ 180 µM) | – | –
9 | O=S(=O)(Nc1c(Cl)cccc1Cl)c1cc(C(F)(F)F)cc(C(F)(F)F)c1 | > 250 | > 250 | – | –
10 | Cc1cc(C)cc(NS(=O)(=O)c2ccc(NS(C)(=O)=O)cc2)c1 | – | – | inactive | –
11 | Cl.O=[N+]([O-])c1ccc(S(=O)(=O)Nc2cc(C(F)(F)F)cc(C(F)(F)F)c2)cc1 | – | – | – | >20
12 | O=[N+]([O-])c1ccc(S(=O)(=O)Nc2cc(C(F)(F)F)cc(C(F)(F)F)c2)cc1 | 31.3 (≈ 75.6 µM) | 3.9 (≈ 9.41 µM) | – | >20
13 | Cc1ccccc1NS(=O)(=O)c1ccc(C(=O)O)cc1 | – | – | inactive | –
14 | CN(c1cc(C(F)(F)F)cc(C(F)(F)F)c1)S(=O)(=O)c1cc(Cl)cc(Cl)c1 | > 250 | > 250 | – | –
15 | O=S(=O)(Nc1cc(Cl)cc(Cl)c1)c1ccc(C(F)(F)F)cc1 | 15.6 (≈ 42.1 µM) | 7.8 (≈ 21.1 µM) | – | –
16 | O=S(=O)(Nc1ccc(F)cc1F)c1cc(C(F)(F)F)cc(C(F)(F)F)c1 | > 250 | > 250 | – | –
17 | Cc1ccc(NS(=O)(=O)c2ccc(C(=O)O)cc2)cc1 | – | – | inactive | –
18 | O=S(=O)(Nc1ccc(Cl)cc1Cl)c1cc(C(F)(F)F)cc(C(F)(F)F)c1 | > 250 | > 250 | – | –
19 | Cc1ccc(NS(=O)(=O)c2ccc(N)cc2)cc1 | – | – | inactive | –

Row | Structure (SMILES) | MIC [1] [µg/mL] | MIC [2] [µg/mL] | Activity [3] | inhibition zone (IZ) [3] [mm]
20 | COc1ccc(NS(=O)(=O)c2ccc([N+](=O)[O-])cc2)cc1 | – | – | inactive | –
21 | Nc1ccc(S(=O)(=O)Nc2ccccc2)cc1 | – | – | inactive | –
22 | Cc1ccc(S(=O)(=O)Nc2cc(C(F)(F)F)cc(C(F)(F)F)c2)cc1 | 62.5 (≈ 163 µM) | 62.5 (≈ 163 µM) | inactive | –
23 | O=S(=O)(Nc1cc(Cl)c(O)c(Cl)c1)c1cc(Cl)cc(Cl)c1 | 31.3 (≈ 80.9 µM) | 31.3 (≈ 80.9 µM) | – | –
24 | Cc1cc(C)cc(NS(=O)(=O)c2ccc(C(=O)O)cc2)c1 | – | – | inactive | –
25 | O=S(=O)(Nc1ccc(C(F)(F)F)cn1)c1cc(Cl)cc(Cl)c1 | > 250 | > 250 | – | –
26 | Cc1cccc(NS(=O)(=O)c2ccc([N+](=O)[O-])cc2)c1 | – | – | – | 1
27 | Cc1cc(C)cc(NS(=O)(=O)c2ccc([N+](=O)[O-])cc2)c1 | – | – | inactive | –
28 | O=S(=O)(Nc1cccc(F)c1F)c1cc(C(F)(F)F)cc(C(F)(F)F)c1 | 15.6 (≈ 38.5 µM) | 62.5 (≈ 154 µM) | – | –
29 | Nc1ccc(S(=O)(=O)Nc2cc(C(F)(F)F)cc(C(F)(F)F)c2)cc1 | 125 (≈ 325 µM) | 62.5 (≈ 163 µM) | – | 1
30 | Cc1ccc(NS(=O)(=O)c2ccc(NS(C)(=O)=O)cc2)cc1 | – | – | inactive | –
31 | O=S(=O)(Nc1cccc(C(F)(F)F)c1)c1cc(Cl)cc(Cl)c1 | 125 (≈ 338 µM) | 62.5 (≈ 169 µM) | – | –
32 | O=S(=O)(Nc1cc(C(F)(F)F)cc(C(F)(F)F)c1)c1ccc(Cl)cc1 | 7.8 (≈ 19.3 µM) | 7.8 (≈ 19.3 µM) | – | 15
33 | COc1ccc(NS(=O)(=O)c2cc(Cl)cc(Cl)c2)cc1 | 125 (≈ 376 µM) | 125 (≈ 376 µM) | – | –
34 | Nc1ccc(S(=O)(=O)Nc2cc(Cl)cc(Cl)c2)cc1 | 250 (≈ 788 µM) | 31.3 (≈ 98.7 µM) | – | –
35 | Nc1ccc(S(=O)(=O)Nc2ccc(Cl)cc2)cc1 | – | – | inactive | –
36 | CS(=O)(=O)Nc1ccc(S(=O)(=O)Nc2ccc(Cl)cc2)cc1 | – | – | – | 0
37 | O=S(=O)(Nc1cc(C(F)(F)F)cc(C(F)(F)F)c1)c1cc(Cl)cc(Cl)c1 | 0.5 (≈ 1.14 µM) | 1 (≈ 2.28 µM) | – | –
38 | Cc1ccc(NS(=O)(=O)c2cc(Cl)cc(Cl)c2)cc1 | > 250 | 62.5 (≈ 198 µM) | – | –
